# ChEMBL document CHEMBL1123580, “Synthesis and biological properties of side-chain-modified bleomycins” (1987)
# Tests used:
# B16 [1] = test: Effect on the survival of mouse B16 melanoma cells was determined at a dose of 100 ug/mL in vitro; assay type: functional; conditions: read-out: Survival
# Outline: (§1)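 B16 mouse melanoma cells from log-phase cultures seeded at 5 × 10^4 cells/mL in Dulbecco's modified Eagle medium with 10% newborn calf serum; after 24 h, exposed to agent (10 or 100 µg/mL) for 21 h, washed twice, fresh medium. Cells trypsinized and counted 48 h after start of incubation; viability by Trypan blue exclusion. Survival = T/C × 100 versus untreated control; mean of three samples.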
# B16 [2] = test: Effect on the survival of mouse B16 melanoma cells was determined at a dose of 10 ug/mL in vitro; assay type: functional; conditions: read-out: Survival; outline: as §1
Compound,viability at 100 µg/mL (B16 [1]),viability at 10 µg/mL (B16 [2])
Cc1c(N)nc(C(CC(N)=O)NCC(N)C(N)=O)nc1C(=O)NC(C(=O)NC(C)C(O)C(C)C(=O)NC(C(=O)NCCc1nc(-c2nc(C(=O)NCCC[S+](C)CC(=O)Nc3ccc([N+](=O)[O-])cc3)cs2)cs1)C(C)O)C(O[C@@H]1O[C@@H](CO)[C@@H](O)[C@@H](O)[C@@H]1O[C@H]1O[C@H](CO)[C@@H](O)[C@@H](OC(N)=O)[C@@H]1O)c1c[nH]cn1 (some centres not stated),30%,46%
Cc1c(N)nc(C(CC(N)=O)NCC(N)C(N)=O)nc1C(=O)NC(C(=O)NC(C)C(O)C(C)C(=O)NC(C(=O)NCCc1nc(-c2nc(C(=O)NCCC[S+](C)CC(=O)N3CCCC3)cs2)cs1)C(C)O)C(O[C@@H]1O[C@@H](CO)[C@@H](O)[C@@H](O)[C@@H]1O[C@H]1O[C@H](CO)[C@@H](O)[C@@H](OC(N)=O)[C@@H]1O)c1c[nH]cn1 (some centres not stated),29%,35%
Cc1c(N)nc(C(CC(N)=O)NCC(N)C(N)=O)nc1C(=O)NC(C(=O)NC(C)C(O)C(C)C(=O)NC(C(=O)NCCc1nc(-c2nc(C(=O)NCCC[S+](C)CC(=O)N3CCOCC3)cs2)cs1)C(C)O)C(O[C@@H]1O[C@@H](CO)[C@@H](O)[C@@H](O)[C@@H]1O[C@H]1O[C@H](CO)[C@@H](O)[C@@H](OC(N)=O)[C@@H]1O)c1c[nH]cn1 (some centres not stated),28%,51%
Cc1c(N)nc(C(CC(N)=O)NCC(N)C(N)=O)nc1C(=O)NC(C(=O)NC(C)C(O)C(C)C(=O)NC(C(=O)NCCc1nc(-c2nc(C(=O)NCCC[S+](C)CC(=O)Nc3ccc4ccccc4c3)cs2)cs1)C(C)O)C(O[C@@H]1O[C@@H](CO)[C@@H](O)[C@@H](O)[C@@H]1O[C@H]1O[C@H](CO)[C@@H](O)[C@@H](OC(N)=O)[C@@H]1O)c1c[nH]cn1 (some centres not stated),32%,48%
Cc1c(N)nc(C(CC(N)=O)NCC(N)C(N)=O)nc1C(=O)NC(C(=O)NC(C)C(O)C(C)C(=O)NC(C(=O)NCCc1nc(-c2nc(C(=O)NCCC[S+](C)CC(N)=O)cs2)cs1)C(C)O)C(O[C@@H]1O[C@H](CO)[C@H](O)[C@@H](O)[C@@H]1O[C@H]1O[C@@H](CO)[C@@H](O)[C@H](OC(N)=O)[C@H]1O)c1c[nH]cn1 (some centres not stated),21%,38%
Cc1c(N)nc(C(CC(N)=O)NCC(N)C(N)=O)nc1C(=O)NC(C(=O)NC(C)C(O)C(C)C(=O)NC(C(=O)NCCc1nc(-c2nc(C(=O)NCCC[S+](C)CC(=O)Nc3ccccc3)cs2)cs1)C(C)O)C(O[C@@H]1O[C@@H](CO)[C@@H](O)[C@@H](O)[C@@H]1O[C@H]1O[C@H](CO)[C@@H](O)[C@@H](OC(N)=O)[C@@H]1O)c1c[nH]cn1 (some centres not stated),27%,45%
COc1ccc(NC(=O)C[S+](C)CCCNC(=O)c2csc(-c3csc(CCNC(=O)C(NC(=O)C(C)C(O)C(C)NC(=O)C(NC(=O)c4nc(C(CC(N)=O)NCC(N)C(N)=O)nc(N)c4C)C(O[C@@H]4O[C@@H](CO)[C@@H](O)[C@@H](O)[C@@H]4O[C@H]4O[C@H](CO)[C@@H](O)[C@@H](OC(N)=O)[C@@H]4O)c4c[nH]cn4)C(C)O)n3)n2)cc1 (some centres not stated),28%,40%
CCOC(=O)C[S+](C)CCCNC(=O)c1csc(-c2csc(CCNC(=O)C(NC(=O)C(C)C(O)C(C)NC(=O)C(NC(=O)c3nc(C(CC(N)=O)NCC(N)C(N)=O)nc(N)c3C)C(O[C@@H]3O[C@@H](CO)[C@@H](O)[C@@H](O)[C@@H]3O[C@H]3O[C@H](CO)[C@@H](O)[C@@H](OC(N)=O)[C@@H]3O)c3c[nH]cn3)C(C)O)n2)n1 (some centres not stated),27%,43%
Cc1c(N)nc(C(CC(N)=O)NCC(N)C(N)=O)nc1C(=O)NC(C(=O)NC(C)C(O)C(C)C(=O)NC(C(=O)NCCc1nc(-c2nc(C(=O)NCCC[S+](C)CC(=O)NC3CC3)cs2)cs1)C(C)O)C(O[C@@H]1O[C@@H](CO)[C@@H](O)[C@@H](O)[C@@H]1O[C@H]1O[C@H](CO)[C@@H](O)[C@@H](OC(N)=O)[C@@H]1O)c1c[nH]cn1 (some centres not stated),28%,38%
Cc1c(N)nc(C(CC(N)=O)NCC(N)C(N)=O)nc1C(=O)NC(C(=O)NC(C)C(O)C(C)C(=O)NC(C(=O)NCCc1nc(-c2nc(C(=O)NCCC[S+](C)CC(=O)NC(C)C)cs2)cs1)C(C)O)C(O[C@@H]1O[C@H](CO)[C@@H](O)[C@@H](O)C1OC1O[C@@H](CO)C(O)[C@@H](OC(N)=O)[C@@H]1O)c1c[nH]cn1 (some centres not stated),23%,41%
Cc1c(N)nc([C@H](CC(N)=O)NC[C@H](N)C(N)=O)nc1C(=O)N[C@H](C(=O)N[C@H](C)[C@@H](O)[C@H](C)C(=O)N[C@H](C(=O)NCCc1nc(-c2nc(C(=O)NCCC[S+](C)C)cs2)cs1)[C@@H](C)O)[C@@H](O[C@@H]1O[C@@H](CO)[C@@H](O)[C@H](O)[C@@H]1O[C@H]1O[C@H](CO)[C@@H](O)[C@H](OC(N)=O)[C@@H]1O)c1c[nH]cn1 [BLEOMYCIN A2],28%,39%
